In test [1] the target is T1, Transient receptor potential cation channel subfamily A member 1 (Homo sapiens, UniProt O75762). The experiment in a line: Agonist activity at TRPA1 isolated from human W138 cells expressed in HEK293T cells assessed as intracellular Ca2+ influx by Fluo-4 AM staining-based fluorescence analysis. Format: cell-based. The method, boiled down: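 Tetracycline-induced (1 μg/mL) stable hTRPA1 in HEK T-REx cells, Fluo-4 AM loaded (3 μM, 1 h, 37 °C) in HEPES buffer pH 7.4 with probenecid; Ca2+ read at 37 °C. Responses as % of 5 μM ionomycin or of 100 μM AITC; TREx cells without TRPA1 as control; n = 4−8.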
T1 sequence (O75762 whole entry): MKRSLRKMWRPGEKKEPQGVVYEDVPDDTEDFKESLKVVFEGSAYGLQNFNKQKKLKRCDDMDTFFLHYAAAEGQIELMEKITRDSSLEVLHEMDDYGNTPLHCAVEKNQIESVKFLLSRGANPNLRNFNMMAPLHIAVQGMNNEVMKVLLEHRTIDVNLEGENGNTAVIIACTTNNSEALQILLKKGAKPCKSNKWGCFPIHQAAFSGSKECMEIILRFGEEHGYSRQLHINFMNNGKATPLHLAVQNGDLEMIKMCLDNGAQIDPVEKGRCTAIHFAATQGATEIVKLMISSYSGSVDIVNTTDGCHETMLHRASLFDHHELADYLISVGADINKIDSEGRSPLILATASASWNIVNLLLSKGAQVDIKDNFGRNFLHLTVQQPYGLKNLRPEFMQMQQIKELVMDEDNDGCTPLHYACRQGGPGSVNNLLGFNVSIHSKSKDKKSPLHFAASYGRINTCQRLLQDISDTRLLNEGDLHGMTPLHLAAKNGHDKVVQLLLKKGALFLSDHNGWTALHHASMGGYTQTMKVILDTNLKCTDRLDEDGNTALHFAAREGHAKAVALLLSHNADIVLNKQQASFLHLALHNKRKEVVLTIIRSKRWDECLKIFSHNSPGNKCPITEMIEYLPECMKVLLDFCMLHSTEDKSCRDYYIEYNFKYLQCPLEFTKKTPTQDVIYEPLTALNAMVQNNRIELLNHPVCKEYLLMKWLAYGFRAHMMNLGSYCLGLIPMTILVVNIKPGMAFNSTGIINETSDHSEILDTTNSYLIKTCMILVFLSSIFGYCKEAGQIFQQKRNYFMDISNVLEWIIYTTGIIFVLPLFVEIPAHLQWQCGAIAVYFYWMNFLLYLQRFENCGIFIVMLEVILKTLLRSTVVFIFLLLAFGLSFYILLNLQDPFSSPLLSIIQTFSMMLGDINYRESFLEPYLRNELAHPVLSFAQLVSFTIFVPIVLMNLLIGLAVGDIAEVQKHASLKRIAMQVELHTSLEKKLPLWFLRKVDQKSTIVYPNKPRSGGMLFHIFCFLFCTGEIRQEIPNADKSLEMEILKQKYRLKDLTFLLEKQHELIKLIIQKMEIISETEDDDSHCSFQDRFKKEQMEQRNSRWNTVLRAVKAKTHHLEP

In test [2] the target is Transient receptor potential cation channel subfamily M member 8 (Mus musculus) (UniProt Q8R4D5). The experiment in a line: (§1) Antagonist at TRPM8 isolated from mouse dorsal root ganglion cells expressed in HEK T-REx cells assessed as inhibition of menthol-induced intracellular Ca2+ influx by fluorescence-based assay. Format: cell-based. The method, boiled down:
(§2)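 Tetracycline-induced mTRPM8 in HEK T-REx, Fluo-4 Ca2+ at 37 °C. Antagonists (e.g. 0.01−100 μM, CNA up to 500 μM) preincubated 3 min before 10 μM menthol. IC50 from dose−inhibition curves, data as % of 10 μM menthol; n = 4−12.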

The target of test [3] is Transient receptor potential cation channel subfamily M member 8 (Mus musculus, UniProt Q8R4D5). Described as §1. The format is cell-based. Put shortly: as §2
Chain of Transient receptor potential cation channel subfamily M member 8 (Q8R4D5 whole entry): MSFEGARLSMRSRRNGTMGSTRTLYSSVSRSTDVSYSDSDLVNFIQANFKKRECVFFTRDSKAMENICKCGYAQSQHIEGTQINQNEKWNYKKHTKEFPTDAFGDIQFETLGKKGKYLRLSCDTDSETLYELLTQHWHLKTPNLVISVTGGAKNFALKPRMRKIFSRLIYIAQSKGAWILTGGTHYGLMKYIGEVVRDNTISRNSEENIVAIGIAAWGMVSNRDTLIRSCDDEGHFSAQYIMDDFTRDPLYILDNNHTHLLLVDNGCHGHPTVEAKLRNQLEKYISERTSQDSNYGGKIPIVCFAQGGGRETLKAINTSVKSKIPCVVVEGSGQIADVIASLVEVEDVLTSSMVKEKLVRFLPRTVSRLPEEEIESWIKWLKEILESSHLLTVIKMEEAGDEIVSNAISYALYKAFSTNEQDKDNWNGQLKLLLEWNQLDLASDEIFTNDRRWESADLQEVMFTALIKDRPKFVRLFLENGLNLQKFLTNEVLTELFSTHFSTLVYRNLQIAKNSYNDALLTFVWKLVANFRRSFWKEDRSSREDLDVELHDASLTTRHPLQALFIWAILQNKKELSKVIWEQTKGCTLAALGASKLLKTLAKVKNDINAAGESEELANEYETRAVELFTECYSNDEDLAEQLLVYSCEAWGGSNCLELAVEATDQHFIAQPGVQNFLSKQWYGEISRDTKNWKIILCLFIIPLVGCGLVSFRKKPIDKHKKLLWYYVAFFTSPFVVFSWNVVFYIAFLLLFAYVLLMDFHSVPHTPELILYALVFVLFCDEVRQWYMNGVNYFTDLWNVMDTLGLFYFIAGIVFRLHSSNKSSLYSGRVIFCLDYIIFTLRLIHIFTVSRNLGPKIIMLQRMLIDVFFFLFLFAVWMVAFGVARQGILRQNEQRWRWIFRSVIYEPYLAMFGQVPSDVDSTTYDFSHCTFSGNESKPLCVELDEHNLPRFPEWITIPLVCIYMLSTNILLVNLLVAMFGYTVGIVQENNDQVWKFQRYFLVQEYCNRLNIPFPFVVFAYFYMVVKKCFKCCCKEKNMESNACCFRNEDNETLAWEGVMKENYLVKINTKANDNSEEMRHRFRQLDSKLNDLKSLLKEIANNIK
Test [4] concerns the target T2, Transient receptor potential cation channel subfamily V member 1 (Homo sapiens, UniProt Q8NER1). The test is described as follows: Antagonist activity at human brain TRPV1 expressed in HEK293T cells assessed as inhibition of CAP-induced intracellular Ca2+ influx by fluorescence-based assay. Format: cell-based, HEK-293T. Put shortly: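 hTRPV1-HEK293T, Fluo-4 Ca2+ at 37 °C; antagonist (0.3−100 μM) preincubated 3 min then 0.01 μM capsaicin; DMSO final 0.1−1%. IC50 from dose−inhibition curves; data as % of 10 μM capsaicin.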

For test [5], the target named is T2, Transient receptor potential cation channel subfamily V member 1. The test is described as follows: Competitive antagonist activity at human brain TRPV1 expressed in HEK293T cells assessed as inhibition of CAP-induced intracellular Ca2+ influx preincubated for 3 mins followed by CAP challenge by Schlid plot analysis. Format: cell-based. The method, boiled down:
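hTRPV1-HEK293T; capsaicin curves 0.0001−10 μM with 10, 30, 50 μM compound after 3 min preincubation. Schild plots (log(dose ratio − 1) vs log antagonist), six series; slope not differing from unity taken as competitive; KB derived.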

Test [6] shares this target. The test is described as follows: Competitive antagonist activity at human brain TRPV1 expressed in HEK293T cells assessed as inhibition of CAP-induced intracellular Ca2+ influx at 50 uM preincubated for 3 mins followed by CAP challenge measured after 10 mins of post compound washout. Format: cell-based. To be noted: HEK-293T. The method, boiled down:
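hTRPV1-HEK293T cells incubated 3 min with 50 μM compound, washed six times with buffer, kept 10 min at 37 °C in dark, then challenged with 0.01 μM capsaicin; Fluo-4 Ca2+ read-out as % of 10 μM capsaicin.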

For test [7], the target named is T3, Transient receptor potential cation channel subfamily V member 2 (Homo sapiens) (UniProt Q9Y5S1).
T3 sequence (whole entry): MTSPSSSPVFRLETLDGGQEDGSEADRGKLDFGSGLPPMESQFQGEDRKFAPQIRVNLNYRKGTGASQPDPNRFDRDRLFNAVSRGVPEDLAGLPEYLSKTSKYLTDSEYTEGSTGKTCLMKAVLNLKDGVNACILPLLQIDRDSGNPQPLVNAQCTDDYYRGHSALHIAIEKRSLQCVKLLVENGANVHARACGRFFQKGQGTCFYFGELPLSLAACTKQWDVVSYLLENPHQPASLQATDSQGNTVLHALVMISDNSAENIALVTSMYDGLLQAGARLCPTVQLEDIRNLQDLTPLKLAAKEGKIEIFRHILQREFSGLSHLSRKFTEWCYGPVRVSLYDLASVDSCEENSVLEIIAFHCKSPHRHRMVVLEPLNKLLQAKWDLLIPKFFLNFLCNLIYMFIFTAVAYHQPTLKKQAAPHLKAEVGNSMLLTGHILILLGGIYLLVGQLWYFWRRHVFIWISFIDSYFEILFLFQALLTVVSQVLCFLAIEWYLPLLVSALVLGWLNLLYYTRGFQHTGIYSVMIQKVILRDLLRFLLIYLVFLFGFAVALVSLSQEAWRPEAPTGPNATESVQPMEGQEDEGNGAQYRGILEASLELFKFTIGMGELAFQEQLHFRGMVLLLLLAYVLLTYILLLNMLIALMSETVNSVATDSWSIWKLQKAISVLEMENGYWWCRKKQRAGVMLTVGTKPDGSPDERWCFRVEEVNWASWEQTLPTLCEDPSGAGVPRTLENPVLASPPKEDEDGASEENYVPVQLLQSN
The test is described as follows: Agonist activity at human TRPV2 expressed in HEK293T cells assessed as intracellular Ca2+ influx at 100 uM by Fluo-4 AM staining-based fluorescence analysis. The format is cell-based. Particulars: HEK-293T. The method, boiled down: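 hTRPV2 transiently transfected into HEK293T, seeded 6 h after transfection and used 18 h later. Fluo-4 loading in probenecid-free buffer, 37 °C. Agonist 30 and 40 μM LPC; ruthenium red 5 μM as reference blocker; 100 μM compound given alone or pretreated 3 min. Read-out ΔF/F0 (%).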

The target in test [8] is T1, Transient receptor potential cation channel subfamily A member 1. The test is described as follows: Agonist activity at TRPA1 isolated from human W138 cells expressed in HEK293T cells assessed as intracellular Ca2+ influx at 100 uM by Fluo-4 AM staining-based fluorescence analysis. Format: cell-based. Put shortly:
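Tetracycline-induced (1 μg/mL) stable hTRPA1 in HEK T-REx cells, Fluo-4 AM loaded (3 μM, 1 h, 37 °C) in HEPES buffer pH 7.4 with probenecid; Ca2+ read at 37 °C. Compound 0.01−100 μM; HC-030031 30 μM pretreated 3 min. Responses as % of 5 μM ionomycin or of 100 μM AITC; TREx cells without TRPA1 as control; n = 4−8.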

For test [9], the target named is Transient receptor potential cation channel subfamily M member 8 (Mus musculus) (UniProt Q8R4D5). Particulars: Dorsal root ganglion, HEK T-REx, 3 to 30 uM.
Chain of Transient receptor potential cation channel subfamily M member 8 (Mus musculus) (Q8R4D5 whole entry): as the sequence (Q8R4D5 whole entry) above

Activity calls are given as the source filed them. The calls are words filed in the database; no cut-off is given here.

T2 sequence (Q8NER1 whole entry): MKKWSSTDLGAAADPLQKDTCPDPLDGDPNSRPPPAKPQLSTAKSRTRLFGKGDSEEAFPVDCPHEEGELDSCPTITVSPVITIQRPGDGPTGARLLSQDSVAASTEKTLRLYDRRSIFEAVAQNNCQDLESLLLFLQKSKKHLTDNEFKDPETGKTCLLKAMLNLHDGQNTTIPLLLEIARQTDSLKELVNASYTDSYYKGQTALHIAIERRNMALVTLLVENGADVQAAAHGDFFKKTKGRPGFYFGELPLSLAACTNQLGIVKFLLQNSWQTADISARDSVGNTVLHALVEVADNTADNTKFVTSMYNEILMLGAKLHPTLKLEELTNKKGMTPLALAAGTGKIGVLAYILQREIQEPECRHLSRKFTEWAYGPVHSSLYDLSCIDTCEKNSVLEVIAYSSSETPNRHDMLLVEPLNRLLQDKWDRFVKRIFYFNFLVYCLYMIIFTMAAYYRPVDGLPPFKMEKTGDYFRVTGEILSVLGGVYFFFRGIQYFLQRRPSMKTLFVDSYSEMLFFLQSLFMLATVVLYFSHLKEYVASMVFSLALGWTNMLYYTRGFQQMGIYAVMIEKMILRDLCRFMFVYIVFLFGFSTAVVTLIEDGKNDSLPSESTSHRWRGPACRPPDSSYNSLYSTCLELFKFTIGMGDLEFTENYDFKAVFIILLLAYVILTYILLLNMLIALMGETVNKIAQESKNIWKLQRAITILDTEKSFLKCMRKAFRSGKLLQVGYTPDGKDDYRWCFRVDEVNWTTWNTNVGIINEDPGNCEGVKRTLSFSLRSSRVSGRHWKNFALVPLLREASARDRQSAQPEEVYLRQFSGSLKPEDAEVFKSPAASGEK

Regarding `CC[C@H]1C[C@@H]2CN3CCc4c([nH]c5ccc(OC)cc45)[C@](C(=O)OC)(C2)[C@H]13` [VOACANGINE], the EC50 (in general, the concentration needed to bring the measured effect to its halfway point) in [1] came to 8 µM. Also, in test [1] (HEK-293T), the Activity result is “Dose-dependent effect”. The inhibition result in [2] and in test [4] (HEK-293T) was “Dose-dependent effect” each time. Further, the IC50 (commonly the concentration needed to halve the response being measured) in [3] came out at 9 µM; in test [4], 50 µM. In addition, the figures for the Kb in test [5] (HEK-293T) and in [5] (read-out: pA2 (converted)) were 18 µM and 20 µM, respectively. For the same molecule, in [6], the inhibition result is “inactive”. Besides, the result in [7] was inactive. Further, the result in [8] was Active. Moreover, the inhibition entry in [9] is “Active”.
